Results published in ChEMBL document CHEMBL4350954, “Identification of Thienopyrimidine Scaffold as an Inhibitor of the ABC Transport Protein ABCC1 (MRP1) and Related Transporters Using a Combined Virtual Screening Approach” (J Med Chem, 2019).

Key:
ABCG2 (BCRP) = target: T1, ABCG2 (BCRP) (Homo sapiens, UniProt Q9UNQ0); assay: Inhibition of ABCG2 (unknown origin) expressed in MDCK2 cells co-expressing BCRP (unknown origin) assessed as effect on pheophorbide A accumulation at 10 uM pre-incubated for 20 mins followed by pheophorbide A addition and measured after 120 mins by flow cytometric analysis relative to Ko143; format: cell-based; conditions: probe pheophorbide A
T1 sequence (Q9UNQ0 whole entry): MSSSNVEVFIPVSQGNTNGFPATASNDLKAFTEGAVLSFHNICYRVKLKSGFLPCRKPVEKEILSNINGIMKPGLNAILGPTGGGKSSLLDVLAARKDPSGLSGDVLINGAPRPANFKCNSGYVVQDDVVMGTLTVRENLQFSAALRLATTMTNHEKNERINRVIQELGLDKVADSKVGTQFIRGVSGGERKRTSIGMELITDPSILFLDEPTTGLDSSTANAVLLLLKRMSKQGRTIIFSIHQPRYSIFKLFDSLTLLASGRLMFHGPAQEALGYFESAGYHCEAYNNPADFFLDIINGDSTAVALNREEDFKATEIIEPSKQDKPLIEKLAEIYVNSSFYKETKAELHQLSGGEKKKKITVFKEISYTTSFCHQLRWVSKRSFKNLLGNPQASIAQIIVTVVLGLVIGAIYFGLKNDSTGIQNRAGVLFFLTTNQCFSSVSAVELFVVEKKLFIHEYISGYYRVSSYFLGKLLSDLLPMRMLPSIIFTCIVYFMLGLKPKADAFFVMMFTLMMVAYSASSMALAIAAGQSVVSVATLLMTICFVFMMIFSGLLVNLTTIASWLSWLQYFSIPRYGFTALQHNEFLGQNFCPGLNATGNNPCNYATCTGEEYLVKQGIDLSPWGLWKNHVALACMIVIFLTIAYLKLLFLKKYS
In short: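 Pheophorbide A accumulation assay in ABCG2-transfected MDCK II BCRP cells. Ko143 at 10 µM set 100% and no compound set 0%. Screening was at 10 µM; compounds reaching >20% (+SEM) got IC50 curves constrained to the Ko143 maximum at 10 µM. Values are reported as mean ± SEM.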

[1] = target: T2, Broad substrate specificity ATP-binding cassette transporter ABCG2 (Homo sapiens, UniProt Q9UNQ0); assay: (§1) Reversal of ABCG2 (unknown origin)-mediated multidrug resistance in MDCK2 cells co-expressing BCRP (unknown origin) assessed as resistance factor by measuring [GI50(resistant cell line without or with compound)/ GI50(sensitive cell line)] at 0.5 uM incubated for 72 hrs by MTT assay (reference value: 27); format: cell-based
T2 sequence (Q9UNQ0 whole entry): T1 sequence (Q9UNQ0 whole entry)

[2] = Growth inhibition of human H69AR cells incubated for 72 hrs by MTT assay
In short: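 MTT-based cytotoxicity assay giving GI50 of the compound alone in each listed parental, selected or transfected cell line.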

[3] = target: T2, Broad substrate specificity ATP-binding cassette transporter ABCG2; assay: as §1, with “1” for “0.5”; format: cell-based

- inhibition at 2 h, 10 µM (ABCG2 (BCRP)): ≥ 20%
- RatioGI50 [1]: 21
- RatioGI50 [3]: 17
SMILES: CC1CCc2c(sc3nc(-c4cccnc4)nc(N4CCN(C(C(N)=O)c5ccccc5)CC4)c23)C1 (centres undefined)
- GI50 at 72 h [2]: 56.9 µM
